Measurements from ChEMBL document CHEMBL2062385, “Bone-targeting glycol and NSAIDS ester prodrugs of rhein: synthesis, hydroxyapatite affinity, stability, anti-inflammatory, ulcerogenicity index and pharmacokinetics studies” (Eur J Med Chem, 2012).
Activity calls are given as the source filed them. No cut-off for these calls is given here.

System: not listed separately
Experiment: Tmax in Sprague-Dawley rat at 5.26 mg/kg, po
Type: ADME, organism-based
Set-up: dose 5.26 mg/kg, route oral
Conditions: in vivo
How it was run: (§1)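 SD rats of either sex (200 ± 20 g), six per group, dosed by gastric intubation after recovery from anesthesia. Arterial blood (~0.5 mL) drawn predose and at 0.17, 0.33, 0.5, 0.75, 1, 1.5, 2, 2.5, 3, 4, 5, 7 and 9 h. Plasma separated at once by centrifugation. Rhein in plasma measured by HPLC with diode-array detection.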

Compound	Tmax [h]
O=C(O)c1cc(O)c2c(c1)C(=O)c1cccc(O)c1C2=O [RHEIN]	2.04

System: Rattus norvegicus
Experiment: MRT (0 to 9 hrs) in Sprague-Dawley rat assessed as rhein at 10 mg/kg, po
Type: ADME, organism-based
Set-up: dose 10 mg/kg, route oral
Conditions: in vivo
How it was run: as §1

Compound	MRT [h]
O=C(O)c1cc(O)c2c(c1)C(=O)c1cccc(O)c1C2=O [RHEIN]	4.291

System: not listed separately
Experiment: Half life in Sprague-Dawley rat at 5.26 mg/kg, po
Type: ADME, organism-based
Set-up: dose 5.26 mg/kg, route oral
Conditions: in vivo
How it was run: as §1

Compound	half-life [h]
O=C(O)c1cc(O)c2c(c1)C(=O)c1cccc(O)c1C2=O [RHEIN]	1.24

System: Rattus norvegicus
Experiment: AUC (0 to 9 hrs) in Sprague-Dawley rat assessed as rhein at 10 mg/kg, po
Type: ADME, organism-based, Plasma
Set-up: time < 9 hr, dose 10 mg/kg, route oral
Conditions: in vivo
How it was run: as §1

Compound	AUC [ng·h/mL]
O=C(O)c1cc(O)c2c(c1)C(=O)c1cccc(O)c1C2=O [RHEIN]	1178

System: not listed separately
Experiment: AUC (0 to infinity) in Sprague-Dawley rat at 10 mg/kg, po
Type: ADME, organism-based
Set-up: time infinity, dose 10 mg/kg, route oral
Conditions: plasma
How it was run: as §1

Compound	AUC(0-inf) [ng·h/mL]
COc1ccc2cc(C(C)C(=O)OCCOC(=O)c3cc(O)c4c(c3)C(=O)c3cccc(O)c3C4=O)ccc2c1 (stereo not given)	4860

System: Hydroxyapatite
Experiment: Binding affinity to bone mineral hydroxyapatite after 30 mins by RP-HPLC analysis
Conditions: not given
How it was run: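 Each compound (10 mL, 0.1 mmol/L in water) stirred vigorously with 20, 40 or 80 mg hydroxyapatite for 30 min. Then analysed by HPLC on C18 with methanol/0.1% H3PO4 90:10 (pH 2.3), 25 °C, 1.0 mL/min, 254 nm detection. n = 3.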

Compound	Activity
O=C(OCCO)c1cc(O)c2c(c1)C(=O)c1cccc(O)c1C2=O	Active
O=C(Cc1ccccc1Nc1c(Cl)cccc1Cl)OCCOC(=O)c1cc(O)c2c(c1)C(=O)c1cccc(O)c1C2=O	Active
CC(=O)Oc1cccc2c1C(=O)c1c(OC(C)=O)cc(C(=O)OCCOCCOCCOC(=O)C(C)c3ccc(CC(C)C)cc3)cc1C2=O (stereo not given)	Active
O=C(O)c1cc(O)c2c(c1)C(=O)c1cccc(O)c1C2=O [RHEIN]	Active
COc1ccc2cc(C(C)C(=O)OCCOC(=O)c3cc(O)c4c(c3)C(=O)c3cccc(O)c3C4=O)ccc2c1 (stereo not given)	Active

System: not listed separately
Experiment: AUC (0 to 9 hrs) in Sprague-Dawley rat at 10 mg/kg, po
Type: ADME, organism-based
Set-up: time < 9 hr, dose 10 mg/kg, route oral
Conditions: plasma
How it was run: as §1

Compound	AUC(0-t) at 9 h [ng·h/mL]
COc1ccc2cc(C(C)C(=O)OCCOC(=O)c3cc(O)c4c(c3)C(=O)c3cccc(O)c3C4=O)ccc2c1 (stereo not given)	4420

System: Rattus norvegicus
Experiment: Half life in Sprague-Dawley rat assessed as rhein at 10 mg/kg, po
Type: ADME, organism-based
Set-up: dose 10 mg/kg, route oral
Conditions: in vivo
How it was run: as §1

Compound	t1/2 [h]
O=C(O)c1cc(O)c2c(c1)C(=O)c1cccc(O)c1C2=O [RHEIN]	2.771

System: Mus musculus
Experiment: Ulcerogenic activity in Kunming mouse assessed as ulcer index at 1 mmol/kg, po measured after 4 hrs
Type: toxicity, organism-based
Conditions: in vivo
How it was run: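 Kunming mice of either sex (18-22 g), ten per group, fasted from food and water for 24 h. Then given 1.0 mmol/kg orally as a suspension in 1% methylcellulose. Killed at 4 h; stomachs fixed 30 min in 10% formaldehyde, opened along the greater curvature and ulcers measured under a magnifier. Ulcer index = summed lesion length (mm) per stomach averaged over 10 animals.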

Compound	UI
COc1ccc2cc(C(C)C(=O)OCCOC(=O)c3cc(O)c4c(c3)C(=O)c3cccc(O)c3C4=O)ccc2c1 (stereo not given)	5.8

System: not listed separately
Experiment: Cmax in Sprague-Dawley rat at 5.26 mg/kg, po
Type: ADME, organism-based
Set-up: dose 5.26 mg/kg, route oral
Conditions: in vivo
How it was run: as §1

Compound	Cmax [ng/mL]
O=C(O)c1cc(O)c2c(c1)C(=O)c1cccc(O)c1C2=O [RHEIN]	432

System: not listed separately
Experiment: MRT (0 to infinity) in Sprague-Dawley rat at 5.26 mg/kg, po
Type: ADME, organism-based
Set-up: dose 5.26 mg/kg, route oral
Conditions: in vivo
How it was run: as §1

Compound	MRT inf [h]
O=C(O)c1cc(O)c2c(c1)C(=O)c1cccc(O)c1C2=O [RHEIN]	3.78

System: Rattus norvegicus
Experiment: MRT (0 to infinity) in Sprague-Dawley rat assessed as rhein at 10 mg/kg, po
Type: ADME, organism-based
Set-up: dose 10 mg/kg, route oral
Conditions: in vivo
How it was run: as §1

Compound	MRT [h]
O=C(O)c1cc(O)c2c(c1)C(=O)c1cccc(O)c1C2=O [RHEIN]	5.699

System: not listed separately
Experiment: MRT (0 to 9 hrs) in Sprague-Dawley rat at 10 mg/kg, po
Type: ADME, organism-based
Set-up: dose 10 mg/kg, route oral
Conditions: in vivo
How it was run: as §1

Compound	MRT last [h]
COc1ccc2cc(C(C)C(=O)OCCOC(=O)c3cc(O)c4c(c3)C(=O)c3cccc(O)c3C4=O)ccc2c1 (stereo not given)	3.46

System: Rattus norvegicus
Experiment: AUC (0 to infinity) in Sprague-Dawley rat assessed as rhein at 10 mg/kg, po
Type: ADME, organism-based, Plasma
Set-up: time infinity, dose 10 mg/kg, route oral
Conditions: in vivo
How it was run: as §1

Compound	AUC [ng·h/mL]
O=C(O)c1cc(O)c2c(c1)C(=O)c1cccc(O)c1C2=O [RHEIN]	1394

System: not listed separately
Experiment: Prodrug conversion at pH 1.2 assessed as hydrolysis up to 24 hrs by HPLC analysis
Type: physicochemical
Conditions: buffer, pH 1.2, 24 h
How it was run: (§2)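 Prodrugs held at 37 °C for up to 24 h in phosphate-buffered saline adjusted to pH 1.2 or pH 7.4. Samples taken at set intervals. Released parent drugs quantified by C18 HPLC with methanol/0.1% H3PO4 90:10 (pH 2.3), 25 °C, 1.0 mL/min, 254 nm. Run in triplicate.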

Compound	Drug metabolism
O=C(OCCO)c1cc(O)c2c(c1)C(=O)c1cccc(O)c1C2=O	Active
O=C(Cc1ccccc1Nc1c(Cl)cccc1Cl)OCCOC(=O)c1cc(O)c2c(c1)C(=O)c1cccc(O)c1C2=O	Active
CC(=O)Oc1cccc2c1C(=O)c1c(OC(C)=O)cc(C(=O)OCCOCCOCCOC(=O)C(C)c3ccc(CC(C)C)cc3)cc1C2=O (stereo not given)	Active
O=C(O)c1cc(O)c2c(c1)C(=O)c1cccc(O)c1C2=O [RHEIN]	Active
COc1ccc2cc(C(C)C(=O)OCCOC(=O)c3cc(O)c4c(c3)C(=O)c3cccc(O)c3C4=O)ccc2c1 (stereo not given)	Active

System: not listed separately
Experiment: MRT (0 to infinity) in Sprague-Dawley rat at 10 mg/kg, po
Type: ADME, organism-based
Set-up: dose 10 mg/kg, route oral
Conditions: in vivo
How it was run: as §1

Compound	MRT inf [h]
COc1ccc2cc(C(C)C(=O)OCCOC(=O)c3cc(O)c4c(c3)C(=O)c3cccc(O)c3C4=O)ccc2c1 (stereo not given)	4.23

System: not listed separately
Experiment: AUC (0 to 9 hrs) in Sprague-Dawley rat at 5.26 mg/kg, po
Type: ADME, organism-based
Set-up: time < 9 hr, dose 5.26 mg/kg, route oral
Conditions: plasma
How it was run: as §1

Compound	AUC(0-t) at 9 h [ng·h/mL]
O=C(O)c1cc(O)c2c(c1)C(=O)c1cccc(O)c1C2=O [RHEIN]	1170

System: not listed separately
Experiment: AUC (0 to infinity) in Sprague-Dawley rat at 5.26 mg/kg, po
Type: ADME, organism-based
Set-up: time infinity, dose 5.26 mg/kg, route oral
Conditions: plasma
How it was run: as §1

Compound	AUC(0-inf) [ng·h/mL]
O=C(O)c1cc(O)c2c(c1)C(=O)c1cccc(O)c1C2=O [RHEIN]	1380

System: not listed separately
Experiment: Half life in Sprague-Dawley rat at 10 mg/kg, po
Type: ADME, organism-based
Set-up: dose 10 mg/kg, route oral
Conditions: in vivo
How it was run: as §1

Compound	half-life [h]
COc1ccc2cc(C(C)C(=O)OCCOC(=O)c3cc(O)c4c(c3)C(=O)c3cccc(O)c3C4=O)ccc2c1 (stereo not given)	2.19

System: Mus musculus
Experiment: Antiinflammatory activity in Kunming mouse assessed as inhibition of xylene-induced auricle tumefaction at 0.2 mmol/kg, po qd administered prior to challenge for 5 days measured 30 mins post challenge
Type: functional
Conditions: not given
How it was run: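 Male Kunming mice (18-22 g), ten per group, dosed once daily for 5 days at 0.2 mmol/kg; controls got 0.9% NaCl. A 7 mm filter soaked in xylene was held on the right ear for 30 s, 1 h after the last dose. Mice were killed 30 min later and 7 mm ear punches taken. Inhibition = (1 − a/b)×100%, from tumefaction degree of control and test groups.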

Compound	inhibition in vivo at 200 µmol/kg [%]
O=C(OCCO)c1cc(O)c2c(c1)C(=O)c1cccc(O)c1C2=O	13.9
O=C(Cc1ccccc1Nc1c(Cl)cccc1Cl)OCCOC(=O)c1cc(O)c2c(c1)C(=O)c1cccc(O)c1C2=O	43.9
CC(=O)Oc1cccc2c1C(=O)c1c(OC(C)=O)cc(C(=O)OCCOCCOCCOC(=O)C(C)c3ccc(CC(C)C)cc3)cc1C2=O (stereo not given)	29.3
COc1ccc2cc(C(C)C(=O)OCCOC(=O)c3cc(O)c4c(c3)C(=O)c3cccc(O)c3C4=O)ccc2c1 (stereo not given)	23.9

System: not listed separately
Experiment: MRT (0 to 9 hrs) in Sprague-Dawley rat at 5.26 mg/kg, po
Type: ADME, organism-based
Set-up: dose 5.26 mg/kg, route oral
Conditions: in vivo
How it was run: as §1

Compound	MRT last [h]
O=C(O)c1cc(O)c2c(c1)C(=O)c1cccc(O)c1C2=O [RHEIN]	2.92

System: Rattus norvegicus
Experiment: Tmax in Sprague-Dawley rat assessed as rhein at 10 mg/kg, po
Type: ADME, organism-based
Set-up: dose 10 mg/kg, route oral
Conditions: in vivo
How it was run: as §1

Compound	Tmax [h]
O=C(O)c1cc(O)c2c(c1)C(=O)c1cccc(O)c1C2=O [RHEIN]	2.917

System: Rattus norvegicus
Experiment: Cmax in Sprague-Dawley rat assessed as rhein at 10 mg/kg, po
Type: ADME, organism-based
Set-up: dose 10 mg/kg, route oral
Conditions: in vivo
How it was run: as §1

Compound	Cmax [ng/mL]
O=C(O)c1cc(O)c2c(c1)C(=O)c1cccc(O)c1C2=O [RHEIN]	291

System: not listed separately
Experiment: Prodrug conversion at pH 7.4 assessed as hydrolysis up to 24 hrs by HPLC analysis
Type: physicochemical
Conditions: buffer, pH 7.4, 24 h
How it was run: as §2

Compound	Drug metabolism
O=C(OCCO)c1cc(O)c2c(c1)C(=O)c1cccc(O)c1C2=O	Active
O=C(Cc1ccccc1Nc1c(Cl)cccc1Cl)OCCOC(=O)c1cc(O)c2c(c1)C(=O)c1cccc(O)c1C2=O	Active
CC(=O)Oc1cccc2c1C(=O)c1c(OC(C)=O)cc(C(=O)OCCOCCOCCOC(=O)C(C)c3ccc(CC(C)C)cc3)cc1C2=O (stereo not given)	Active
COc1ccc2cc(C(C)C(=O)OCCOC(=O)c3cc(O)c4c(c3)C(=O)c3cccc(O)c3C4=O)ccc2c1 (stereo not given)	Active

System: not listed separately
Experiment: Tmax in Sprague-Dawley rat at 10 mg/kg, po
Type: ADME, organism-based
Set-up: dose 10 mg/kg, route oral
Conditions: in vivo
How it was run: as §1

Compound	Tmax [h]
COc1ccc2cc(C(C)C(=O)OCCOC(=O)c3cc(O)c4c(c3)C(=O)c3cccc(O)c3C4=O)ccc2c1 (stereo not given)	1.75

System: not listed separately
Experiment: Cmax in Sprague-Dawley rat at 10 mg/kg, po
Type: ADME, organism-based
Set-up: dose 10 mg/kg, route oral
Conditions: in vivo
How it was run: as §1

Compound	Cmax [ng/mL]
COc1ccc2cc(C(C)C(=O)OCCOC(=O)c3cc(O)c4c(c3)C(=O)c3cccc(O)c3C4=O)ccc2c1 (stereo not given)	1090
